Source: ChEMBL document CHEMBL1629654, “Breakthrough Aspergillus fumigatus and Candida albicans double infection during caspofungin treatment: laboratory characteristics and implication for susceptibility testing” (2009)
≈ marks a conversion by molar mass, not a printed value. Calls of active or inactive are those of the source. The calls are words filed in the database; no cut-off is given here.

Legend:
[1] = test system: Candida albicans; experiment: Antimicrobial activity against Candida albicans after 48 hrs by broth microdilution method; type: functional
[2] = test system: Candida tropicalis; experiment: Antimicrobial activity against Candida tropicalis after 48 hrs by Etest; type: functional
[3] = test system: Candida tropicalis; experiment: Antimicrobial activity against Candida tropicalis after 48 hrs by 80% endpoint M27-A2 method; type: functional
[4] = test system: Candida albicans; experiment: Antimicrobial activity against Candida albicans after 24 hrs by M27-A3 method; type: functional
[5] = test system: Nakaseomyces glabratus; experiment: Antimicrobial activity against Candida glabrata after 24 hrs by M27-A3 method; type: functional
[6] = test system: Candida albicans; experiment: Antimicrobial activity against Candida albicans isolate R after 24 hrs by microdilution method; type: functional
Outline: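 Broth microdilution in microtiter plates, read spectrophotometrically at 490 nm. MIC taken as the lowest drug dilution giving 50% growth inhibition. C. krusei […] run as control in each run. Read at 24 h and 48 h; trailing growth noted at 48 h.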

[7] = test system: Candida albicans; experiment: Antimicrobial activity against Candida albicans obtained from wound of patient 20 days after admission by EUCAST microdilution method; type: functional; conditions: 480 h
Outline: (§1)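 EUCAST broth microdilution, plates read spectrophotometrically at 490 nm. MIC is the lowest dilution giving 50% growth inhibition. C. krusei […] control included in each run.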

[8] = test system: Candida albicans; experiment: Antimicrobial activity against Candida albicans obtained from tracheal suction of patient 24 days after admission by EUCAST microdilution method; type: functional; conditions: Trachea, 576 h; outline: as §1
[9] = test system: Candida albicans; experiment: Antimicrobial activity against Candida albicans isolate R infected in NMRI mouse assessed as decrease in kidney bacterial burden at 6 mg/kg, ip measured on day 4; type: functional, organism-based; set-up: dose 6 mg/kg
Outline: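 NMRI mice (26 to 30 g), seven per group, were infected intravenously on day 0 with 1×10^5 CFU. They received caspofungin ip on days 1 to 3 in 0.5 ml; saline-treated mice served as controls. On day 4 the kidneys were removed and homogenized, and 10-fold dilutions were spot plated. Results are log10 CFU/ml homogenate (detection limit 50 CFU/ml), compared by Mann-Whitney test.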

[10] = test system: Nakaseomyces glabratus; experiment: Antimicrobial activity against Candida glabrata after 48 hrs
[11] = test system: Meyerozyma guilliermondii; experiment: Antimicrobial activity against Candida guilliermondii after 48 hrs by 80% endpoint M27-A method

CC[C@H](C)C[C@H](C)CCCCCCCCC(=O)N[C@H]1C[C@@H](O)[C@@H](NCCN)NC(=O)[C@@H]2[C@@H](O)CCN2C(=O)[C@H]([C@H](O)CCN)NC(=O)[C@H]([C@H](O)[C@@H](O)c2ccc(O)cc2)NC(=O)[C@@H]2C[C@@H](O)CN2C(=O)[C@H]([C@@H](C)O)NC1=O [CASPOFUNGIN]
MIC90 [1]: 0.25 µg/mL (≈ 0.229 µM) | MIC90 [2]: 0.5 µg/mL (≈ 0.457 µM) | MIC90 [3]: 0.5 µg/mL (≈ 0.457 µM) | MIC90 [4]: 0.06 µg/mL (≈ 0.0549 µM) | MIC90 [5]: 0.06 µg/mL (≈ 0.0549 µM) | MIC [6]: 1 µg/mL (≈ 0.915 µM) | MIC [7]: 0.5 µg/mL (≈ 0.457 µM) | MIC [8]: 0.25 µg/mL (≈ 0.229 µM) | Activity [9]: inactive | MIC90 [10]: 0.25 µg/mL (≈ 0.229 µM) | MIC90 [11]: 1 µg/mL (≈ 0.915 µM)
